Source: PMC9302689 (British Journal of Clinical Pharmacology, 2022)

Key:
[1] = system: healthy male subjects; assay: NeuroCart saccadic eye movement; format: in vivo, human; conditions: 12-hour post-dose period
Method in brief: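 Fasted healthy men were tested twice pre-dose and at 0.5–10 h post-dose with the head fixed 58 cm from the screen. Subjects followed a dot jumping about 15 degrees to either side. Fifteen saccades were recorded at random 3–6 s intervals. Peak velocity (deg/s) was averaged over artefact-free saccades. Change from baseline over 12 h was analysed by MMRM against pooled placebo.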

[2] = system: healthy male subjects; assay: NeuroCart adaptive tracking; format: in vivo, human; conditions: 12-hour post-dose period
Method in brief: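 Fasted healthy men received a single dose or placebo capsule. Testing was done in a quiet, dim room, one subject at a time, after training at screening. Runs were twice pre-dose and at 0.5–10 h post-dose. The read-out was mean circle speed as % of maximum over 3.5 min. Change from baseline over 12 h was analysed by MMRM against pooled placebo, with baseline as covariate.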

[3] = system: healthy male subjects; assay: VAS Bond and Lader; format: in vivo, human; conditions: 12-hour post-dose period
Method in brief: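 Subjects marked 16 horizontal 100 mm visual analogue scales twice pre-dose and at 0.5–10 h after a single dose or placebo. Three factors were derived: alertness from 9 scores, mood from 5 and calmness from 2. Change from baseline over 12 h was analysed by MMRM against pooled placebo, with baseline as covariate.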

[4] = system: healthy male subjects; assay: VAS Bowdle; format: in vivo, human; conditions: 12-hour post-dose period
Method in brief: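 Psychedelic effects were rated on 13 lines scored from 0 (not at all) to 100 mm (extremely), twice pre-dose and at 0.5–10 h post-dose. Change from baseline over 12 h was analysed by MMRM with baseline as covariate. The 3 mg dose group, not placebo, served as the reference.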

[5] = biological target: SERT (Homo sapiens, UniProt P31645); assay: In vitro binding affinity, SERT; conditions: read-out: Ki, SERT; preclinical in vitro panel
Chain of SERT (P31645 whole entry, species assumed): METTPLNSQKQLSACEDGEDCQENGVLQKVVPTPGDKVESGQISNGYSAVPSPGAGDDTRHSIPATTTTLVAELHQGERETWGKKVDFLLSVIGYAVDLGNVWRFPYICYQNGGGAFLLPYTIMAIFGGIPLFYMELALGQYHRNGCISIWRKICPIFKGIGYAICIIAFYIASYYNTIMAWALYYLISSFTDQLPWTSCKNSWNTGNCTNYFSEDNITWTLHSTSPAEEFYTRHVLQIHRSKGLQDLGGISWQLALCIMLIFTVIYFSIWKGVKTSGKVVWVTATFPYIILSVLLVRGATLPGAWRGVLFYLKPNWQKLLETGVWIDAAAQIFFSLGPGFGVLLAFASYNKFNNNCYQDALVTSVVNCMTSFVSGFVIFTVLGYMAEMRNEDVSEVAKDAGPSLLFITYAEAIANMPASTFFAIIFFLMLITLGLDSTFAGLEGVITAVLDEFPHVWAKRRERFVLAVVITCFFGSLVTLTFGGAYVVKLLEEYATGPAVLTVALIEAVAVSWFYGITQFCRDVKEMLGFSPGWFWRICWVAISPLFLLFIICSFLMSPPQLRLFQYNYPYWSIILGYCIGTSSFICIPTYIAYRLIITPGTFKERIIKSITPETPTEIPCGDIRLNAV

[6] = biological target: NMDA receptor; assay: In vitro binding affinity, NMDA receptor; conditions: read-out: Ki, NMDA receptor; preclinical in vitro panel
[7] = biological target: sigma non‐opioid intracellular receptor 1 (Homo sapiens, UniProt Q99720); assay: In vitro binding affinity, sigma non-opioid intracellular receptor 1
Chain of sigma non‐opioid intracellular receptor 1 (Q99720 whole entry, species assumed, the tested form may be a part): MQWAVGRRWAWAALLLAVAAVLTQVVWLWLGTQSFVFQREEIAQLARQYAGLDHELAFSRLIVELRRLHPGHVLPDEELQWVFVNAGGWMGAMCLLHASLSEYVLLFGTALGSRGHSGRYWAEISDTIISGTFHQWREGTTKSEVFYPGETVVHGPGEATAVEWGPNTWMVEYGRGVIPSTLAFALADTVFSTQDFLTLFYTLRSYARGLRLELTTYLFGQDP

[8] = system: dopamine release induced by infusion of NMDA in the striatum; assay: NMDA-induced dopamine release in the striatum; format: in vivo; conditions: rats, oral dose of 10 mg/kg
[9] = system: rats; assay: Preclinical multiple dose toxicology study in rats; format: in vivo

With `CN1CCC23CCCCC2C1Cc1ccc(C(N)=O)cc13` (stereo not drawn) [ALKS 7119, (9α, 13α)‐17‐methylmorphinan‐3‐carboxamide] the “Saccadic peak velocity, LSM CFB” value ([1]; 3 mg single oral dose) was −16.15 deg/s, the “Saccadic peak velocity, LSM CFB” value ([1]; 10 mg single oral dose) was 1.46 deg/s and the “Saccadic peak velocity, LSM CFB” value ([1]; 25 mg single oral dose) was 6.12 deg/s. For the same compound, the “Saccadic peak velocity, LSM CFB” value ([1]; 50 mg single oral dose) was 2.91 deg/s, the “Saccadic peak velocity, LSM CFB” value ([1]; 75 mg single oral dose) was −5.63 deg/s and the “Saccadic peak velocity, LSM CFB” value ([1]; 100 mg single oral dose) was 13.25 deg/s. The “Saccadic peak velocity, LSM CFB” value ([1]; 125 mg single oral dose) was 5.98 deg/s, the “Saccadic peak velocity, LSM CFB” value ([1]; 150 mg single oral dose) was 18.15 deg/s and the “Saccadic peak velocity, LSM CFB” value ([1]; 175 mg single oral dose) was 5.26 deg/s. For the same compound, the “Saccadic peak velocity, LSM CFB” value ([1]; 200 mg single oral dose) was −0.64 deg/s, the “Adaptive tracking, LSM CFB” value ([2]; 3 mg single oral dose) was 0.15% and the “Adaptive tracking, LSM CFB” value ([2]; 10 mg single oral dose) was 2.4%. The “Adaptive tracking, LSM CFB” value ([2]; 25 mg single oral dose) was 0.24%, the “Adaptive tracking, LSM CFB” value ([2]; 50 mg single oral dose) was 2.04% and the “Adaptive tracking, LSM CFB” value ([2]; 75 mg single oral dose) was 0.25%. For the same compound, the “Adaptive tracking, LSM CFB” value ([2]; 100 mg single oral dose) was 1.05%, the “Adaptive tracking, LSM CFB” value ([2]; 125 mg single oral dose) was 0.8% and the “Adaptive tracking, LSM CFB” value ([2]; 150 mg single oral dose) was 0.65%. For the same compound, the “Adaptive tracking, LSM CFB” value ([2]; 175 mg single oral dose) was 0.9%, the “Adaptive tracking, LSM CFB” value ([2]; 200 mg single oral dose) was 0.72% and the “VAS Bond and Lader “calmness”, LSM CFB” value ([3]; 3 mg single oral dose) was 6.65 mm. For the same compound, the “VAS Bond and Lader “mood”, LSM CFB” value ([3]; 3 mg single oral dose) was 6.17 mm, the “VAS Bond and Lader “subjective alertness”, LSM CFB” value ([3]; 3 mg single oral dose) was 1.64 mm and the “VAS Bond and Lader “calmness”, LSM CFB” value ([3]; 10 mg single oral dose) was −0.31 mm. The “VAS Bond and Lader “mood”, LSM CFB” value ([3]; 10 mg single oral dose) was −0.04 mm, the “VAS Bond and Lader “subjective alertness”, LSM CFB” value ([3]; 10 mg single oral dose) was 0.03 mm and the “VAS Bond and Lader “calmness”, LSM CFB” value ([3]; 25 mg single oral dose) was −0.57 mm. For the same compound, the “VAS Bond and Lader “mood”, LSM CFB” value ([3]; 25 mg single oral dose) was −0.14 mm, the “VAS Bond and Lader “subjective alertness”, LSM CFB” value ([3]; 25 mg single oral dose) was 0.26 mm and the “VAS Bond and Lader “calmness”, LSM CFB” value ([3]; 50 mg single oral dose) was 3.6 mm. The “VAS Bond and Lader “mood”, LSM CFB” value ([3]; 50 mg single oral dose) was 4.47 mm, the “VAS Bond and Lader “subjective alertness”, LSM CFB” value ([3]; 50 mg single oral dose) was 0.96 mm and the “VAS Bond and Lader “calmness”, LSM CFB” value ([3]; 75 mg single oral dose) was 0.26 mm. For the same compound, the “VAS Bond and Lader “mood”, LSM CFB” value ([3]; 75 mg single oral dose) was −0.82 mm, the “VAS Bond and Lader “subjective alertness”, LSM CFB” value ([3]; 75 mg single oral dose) was −1.02 mm and the “VAS Bond and Lader “calmness”, LSM CFB” value ([3]; 100 mg single oral dose) was 0.58 mm. For the same compound, the “VAS Bond and Lader “mood”, LSM CFB” value ([3]; 100 mg single oral dose) was 0.56 mm, the “VAS Bond and Lader “subjective alertness”, LSM CFB” value ([3]; 100 mg single oral dose) was 0.57 mm and the “VAS Bond and Lader “calmness”, LSM CFB” value ([3]; 125 mg single oral dose) was 0.46 mm. The “VAS Bond and Lader “mood”, LSM CFB” value ([3]; 125 mg single oral dose) was 1.63 mm, the “VAS Bond and Lader “subjective alertness”, LSM CFB” value ([3]; 125 mg single oral dose) was −0.56 mm and the “VAS Bond and Lader “calmness”, LSM CFB” value ([3]; 150 mg single oral dose) was 2.59 mm. The “VAS Bond and Lader “mood”, LSM CFB” value ([3]; 150 mg single oral dose) was 3.35 mm, the “VAS Bond and Lader “subjective alertness”, LSM CFB” value ([3]; 150 mg single oral dose) was 1.94 mm and the “VAS Bond and Lader “calmness”, LSM CFB” value ([3]; 175 mg single oral dose) was 0.08 mm. The “VAS Bond and Lader “mood”, LSM CFB” value ([3]; 175 mg single oral dose) was 0.11 mm, the “VAS Bond and Lader “subjective alertness”, LSM CFB” value ([3]; 175 mg single oral dose) was −1.17 mm and the “VAS Bond and Lader “calmness”, LSM CFB” value ([3]; 200 mg single oral dose) was 0.68 mm. For the same compound, the “VAS Bond and Lader “mood”, LSM CFB” value ([3]; 200 mg single oral dose) was 0.51 mm, the “VAS Bond and Lader “subjective alertness”, LSM CFB” value ([3]; 200 mg single oral dose) was 0.09 mm and the “VAS Bowdle “external perception”, LSM CFB” value ([4]; 3 mg single oral dose) was 0.00. The “VAS Bowdle “feeling high”, LSM CFB” value ([4]; 3 mg single oral dose) was 0.00, the “VAS Bowdle “internal perception”, LSM CFB” value ([4]; 3 mg single oral dose) was 0.00 and the “VAS Bowdle “external perception”, LSM CFB” value ([4]; 10 mg single oral dose) was 0.00. For the same compound, the “VAS Bowdle “feeling high”, LSM CFB” value ([4]; 10 mg single oral dose) was 0.00, the “VAS Bowdle “internal perception”, LSM CFB” value ([4]; 10 mg single oral dose) was 0.00 and the “VAS Bowdle “external perception”, LSM CFB” value ([4]; 25 mg single oral dose) was 0.00. For the same compound, the “VAS Bowdle “feeling high”, LSM CFB” value ([4]; 25 mg single oral dose) was 0.00, the “VAS Bowdle “internal perception”, LSM CFB” value ([4]; 25 mg single oral dose) was 0.00 and the “VAS Bowdle “external perception”, LSM CFB” value ([4]; 50 mg single oral dose) was 0.00. The “VAS Bowdle “feeling high”, LSM CFB” value ([4]; 50 mg single oral dose) was 0.00, the “VAS Bowdle “internal perception”, LSM CFB” value ([4]; 50 mg single oral dose) was 0.00 and the “VAS Bowdle “external perception”, LSM CFB” value ([4]; 75 mg single oral dose) was 0.00. For the same compound, the “VAS Bowdle “feeling high”, LSM CFB” value ([4]; 75 mg single oral dose) was 0.00, the “VAS Bowdle “internal perception”, LSM CFB” value ([4]; 75 mg single oral dose) was 0.00 and the “VAS Bowdle “external perception”, LSM CFB” value ([4]; 100 mg single oral dose) was 0.00. For the same compound, the “VAS Bowdle “feeling high”, LSM CFB” value ([4]; 100 mg single oral dose) was 0.00, the “VAS Bowdle “internal perception”, LSM CFB” value ([4]; 100 mg single oral dose) was 0.00 and the “VAS Bowdle “external perception”, LSM CFB” value ([4]; 125 mg single oral dose) was 0.00. The “VAS Bowdle “feeling high”, LSM CFB” value ([4]; 125 mg single oral dose) was 0.00, the “VAS Bowdle “internal perception”, LSM CFB” value ([4]; 125 mg single oral dose) was 0.00 and the “VAS Bowdle “external perception”, LSM CFB” value ([4]; 150 mg single oral dose) was 0.00. For the same compound, the “VAS Bowdle “feeling high”, LSM CFB” value ([4]; 150 mg single oral dose) was 0.00, the “VAS Bowdle “internal perception”, LSM CFB” value ([4]; 150 mg single oral dose) was 0.00 and the “VAS Bowdle “external perception”, LSM CFB” value ([4]; 175 mg single oral dose) was 0.00. For the same compound, the “VAS Bowdle “feeling high”, LSM CFB” value ([4]; 175 mg single oral dose) was 0.00, the “VAS Bowdle “internal perception”, LSM CFB” value ([4]; 175 mg single oral dose) was 0.00 and the “VAS Bowdle “external perception”, LSM CFB” value ([4]; 200 mg single oral dose) was 0.00. The “VAS Bowdle “feeling high”, LSM CFB” value ([4]; 200 mg single oral dose) was 0.00, the “VAS Bowdle “internal perception”, LSM CFB” value ([4]; 200 mg single oral dose) was 0.00 and the Ki [5] was 0.035 µM. The Ki [6] was 7.44 µM, the “Affinity for sigma non-opioid intracellular receptor 1 lower than for SERT” value [7] was 900 fold and the “Effect on dopamine release induced by NMDA infusion in the striatum” value [8] was “completely blocked dopamine release”. For the same compound, the “human equivalent dose (HED) of NOAEL” value ([9]; rat NOAEL, body surface area extrapolation per FDA guidelines) was 96 mg and the NOAEL ([9]; rats, multiple dose toxicology) was 10 mg/kg.
